From article PMC2881163 (The journal of physical chemistry. B, 2010)

How the values were obtained:
[1] = test system: mice; conditions: cited from earlier work
[2] = Surface tension, Du Nouy ring tensiometer; assay type: physicochemical; conditions: aqueous solution, 25 °C; for surface tension: at 10 mM, triplicate solutions
Method in brief: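 Test compound solutions were equilibrated to 25 °C. The ring was immersed 5 mm below the surface, then retracted automatically at 5 mm/min. Between measurements the ring was rinsed with water and ethanol and flamed. Solutions were prepared in triplicate.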

[3] = Dynamic light scattering of aqueous solutions; assay type: physicochemical; conditions: 25 °C; for z-average diameter of micelles: DLS cumulant analysis, water, concentrations above the CMC, mean ± SD
Method in brief: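 He-Ne laser (632.8 nm) with backscatter detection at 173°, 25 °C, using water viscosity 0.8937 cP and refractive index 1.333. Samples diluted from stock in Milli-Q water and filtered (0.02 μm). Solvent scattering was subtracted and plotted against concentration, with the inflection taken as the CMC. Triton X-100 served as positive control and a non-amphiphilic peptide as negative control. Triplicate samples were each read three times. Z-average came from a single-exponential cumulant fit and size distribution from a multi-exponential fit.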

[4] = cited from earlier work
[5] = low, clinically relevant concentrations; cited from earlier work
[6] = Stability of CMS in solution; assay type: physicochemical; conditions: 0.9% saline, 25 °C, over 120 hr

Colistin
LD50 [1]: 217.7 mg/kg | interfacial tension after the CMC [2]: approximately 40 dynes/cm | surface tension [2]: 35–40 mN/m | z-average diameter of micelles [3]: 2.07 ± 0.3 nm

Triton X-100
z-average diameter of micelles [3]: 8.17 ± 0.59 nm

colistin methanesulfonate [CMS]
LD50 [1]: 5.43 mg/kg | conversion of CMS to colistin in buffer solutions in vitro ([4]; <100 μg/mL at 37 °C): rapid | stability of concentrated CMS solutions with respect to formation of colistin ([4]; >70 mg/mL, relevant to commercial pharmaceutical formulations): stable for extended periods | surface tension [2]: 35–40 mN/m | z-average diameter of micelles [3]: ~1.98 ± 0.36 nm | conversion of CMS to colistin in plasma and urine in vivo [5]: rapid | conversion of CMS to colistin, initial concentration 0.052 mM ([6]; n = 3, HPLC of colistin formed): Rapid conversion | conversion of CMS to colistin, initial concentration 0.52 mM ([6]; n = 3, HPLC of colistin formed): Less rapid conversion | degradation of CMS, initial concentration 5.2 mM ([6]; n = 3, well above the CMC): negligible | degradation of CMS, initial concentration 52 mM ([6]; n = 3, well above the CMC): negligible

polymyxin B nonapeptide hydrochloride [PMBN]
light scattering above that of water ([3]; DLS, up to 20 mM, no reliable size data could be obtained): negligible
